From ChEMBL document CHEMBL1150828, “Antimalarial, cytotoxic, and antifungal alkaloids from Duguetia hadrantha” (J Nat Prod, 2001)
In brackets after ≈: the same amount, converted by molar mass. Activity calls are given as the source filed them. The calls are words filed in the database; no cut-off is given here.

What was measured:
[1] = Selectivity index, ratio of IC50 of african green monkey (Cercopithecus aethiops) Vero cells to IC50 for chloroquine-sensitive Plasmodium falciparum D6; format: toxicity, cell-based; details: read-out: Ratio IC50
Cryptococcus neoformans [2] = assay: Antifungal activity against Cryptococcus neoformans ATCC 90113 after 48 hrs by modified well microplate assay; format: functional, organism-based
Outline: (§1)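 ATCC strains (C. albicans B311 #90028, C. neoformans #90113, S. aureus #6535, MRSA #33591) were tested in a modified 96-well microplate protocol. […] Amphotericin B and rifampin served as positive controls and DMSO as the negative control.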

Candida albicans [3] = assay: Antifungal activity against Candida albicans B311 after 48 hrs by modified well microplate assay; format: functional, organism-based; details: B311, 48 h; outline: as §1
Plasmodium falciparum [4] = assay: Antimalarial activity after 48 hrs against chloroquine-resistant Plasmodium falciparum W2 as LDH activity by Makler method; format: functional, organism-based; details: W2, 48 h
Outline: (§2)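 Parasite lactate dehydrogenase (pLDH) assay adapted from Makler, run in 96-well microplates on two P. falciparum clones, W-2 and D-6 (D-6 chloroquine-sensitive). Chloroquine and artemisinin were positive controls, with DMSO as the vehicle control.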

Staphylococcus aureus [5] = assay: Antibacterial activity against methicillin-resistant Staphylococcus aureus ATCC 33591 after 48 hrs by modified well microplate assay; format: functional, organism-based; outline: as §1
Plasmodium falciparum [6] = assay: Antimalarial activity after 48 hrs against chloroquine-sensitive Plasmodium falciparum D6 as LDH activity by Makler method; format: functional, organism-based; details: D6, 48 h; outline: as §2
[7] = Selectivity index, ratio of IC50 of african green monkey (Cercopithecus aethiops) Vero cells to IC50 for chloroquine-resistant Plasmodium falciparum W2; format: toxicity, cell-based; details: read-out: Ratio IC50
[8] = Specific index, ratio of IC50 for human HL60 cells to MIC for LFA1/ICAM1 mediated aggregation in TPA-stimulated human HL60 cells; format: functional, HL-60
Outline: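 Ratio of XTT IC50 in HL-60 cells (4 h XTT-PMS read after the aggregation assay) to the microscopic aggregation MIC of PMA (10 ng/mL)-stimulated HL-60 cells scored 16 h after PMA.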

Staphylococcus aureus [9] = assay: Antibacterial activity against Staphylococcus aureus ATCC 6535 after 48 hrs by modified well microplate assay; format: functional, organism-based; outline: as §1
Cryptococcus neoformans [10] = assay: Antifungal activity against Cryptococcus neoformans ATCC 90113; format: functional
[11] = biological target: Intercellular adhesion molecule (ICAM-1), Integrin alpha-L/beta-2 (Homo sapiens) (UniProt P20701+P05362+P05107); assay: Inhibition of LFA1/ICAM1-mediated aggregation of TPA-stimulated human HL60 cells pretreated 10 mins before TPA challenge measured after 16 hrs of PMA addition by microscopy; format: cell-based; details: HL-60
Outline: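 HL-60 cells at 1 × 10^6 cells/mL preincubated 10 min with sample, then PMA 10 ng/mL added; plates kept in CO2 incubator and aggregation scored microscopically 16 h after PMA; MIC reported; cytochalasin B, anti-LFA-1 and anti-ICAM-1 antibodies as positive controls.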

HL-60 = assay: Cytotoxicity against human HL60 cells after 16 hrs by XTT/PMS assay; details: HL-60, 16 h
SK-OV-3 = assay: Cytotoxicity against human SKOV3 cells after 2 to 7 days by neutral red assay; format: functional, cell-based
BT-549 = assay: Cytotoxicity against human BT549 cells after 2 to 7 days by neutral red assay; format: functional, cell-based
KB = assay: Cytotoxicity against human KB cells after 2 to 7 days by neutral red assay; format: functional, cell-based
SK-MEL = assay: Cytotoxicity against human SK-MEL cells after 2 to 7 days by neutral red assay; format: functional, cell-based
Plasmodium falciparum [12] = assay: Antimalarial activity against chloroquine-sensitive Plasmodium falciparum D6; format: functional, organism-based
Outline: (§3)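 In vitro antimalarial screen using the parasite lactate dehydrogenase (pLDH) assay, adapted from Makler et al. and run in 96-well microplates. Two P. falciparum clones were tested: W-2 (chloroquine-resistant) and D-6 (chloroquine-sensitive). Chloroquine and artemisinin served as positive controls and DMSO as the vehicle (negative) control. IC50 values were reported.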

Plasmodium falciparum [13] = assay: Antimalarial activity against chloroquine-resistant Plasmodium falciparum W2; format: functional, organism-based; outline: as §3
[14] = biological target: Intercellular adhesion molecule (ICAM-1), Integrin alpha-L/beta-2 (Homo sapiens, UniProt P05107+P05362+P20701); assay: Inhibition of LFA1/ICAM1-mediated CFSE-labeled TPA-stimulated human HL60 cell adhesion to ICAM1 expressing human HeLa cells after 45 mins by fluorescence analysis; format: cell-based
Outline: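 CFSE-labelled HL-60 cells plus sample added onto confluent ICAM-1-expressing HeLa monolayers with PMA 50 ng/mL; 45 min at 37 °C in CO2 incubator; nonadherent cells washed off, remainder lysed in 1% Triton X-100; fluorescence at ex 496/em 519 nm; anti-ICAM-1 antibody and cytochalasin B positive controls.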

[15] = Specific index, ratio of IC50 for human HL60 cells to IC50 for LFA1/ICAM1-mediated CFSE-labeled TPA-stimulated human HL60 cell adhesion to ICAM1 expressing human HeLa cells
Outline: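 Index = HL-60 XTT IC50 / adhesion IC50. XTT: HL-60 at 1 × 10^6 cells/mL, sample 10 min, then PMA 10 ng/mL for 16 h; then XTT 1 mg/mL with 25 µM PMS for 4 h at 37 °C, A450 (ref 630). Adhesion: CFSE-labeled HL-60 on confluent HeLa monolayers, PMA 50 ng/mL, 45 min at 37 °C; nonadherent cells washed off, remainder lysed in 1% Triton X-100, fluorescence ex 496/em 519 nm.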

Candida albicans [16] = assay: Antifungal activity against Candida albicans B311; format: functional
[17] = Cryptococcus neoformans, ATCC 90113, 48 h
[18] = Cryptococcus neoformans, ATCC 90113, 48 h, read-out: IC50
[19] = Staphylococcus aureus, ATCC 33591, 48 h, read-out: IC50
[20] = Staphylococcus aureus, ATCC 6535, 48 h
[21] = Staphylococcus aureus, ATCC 6535, 48 h, read-out: IC50
[22] = Homo sapiens, BT-549, read-out: IC50
[23] = Homo sapiens, KB, read-out: IC50
[24] = Staphylococcus aureus, ATCC 33591, 48 h

Sequence of Intercellular adhesion molecule (ICAM-1), Integrin alpha-L/beta-2 (P20701 whole entry): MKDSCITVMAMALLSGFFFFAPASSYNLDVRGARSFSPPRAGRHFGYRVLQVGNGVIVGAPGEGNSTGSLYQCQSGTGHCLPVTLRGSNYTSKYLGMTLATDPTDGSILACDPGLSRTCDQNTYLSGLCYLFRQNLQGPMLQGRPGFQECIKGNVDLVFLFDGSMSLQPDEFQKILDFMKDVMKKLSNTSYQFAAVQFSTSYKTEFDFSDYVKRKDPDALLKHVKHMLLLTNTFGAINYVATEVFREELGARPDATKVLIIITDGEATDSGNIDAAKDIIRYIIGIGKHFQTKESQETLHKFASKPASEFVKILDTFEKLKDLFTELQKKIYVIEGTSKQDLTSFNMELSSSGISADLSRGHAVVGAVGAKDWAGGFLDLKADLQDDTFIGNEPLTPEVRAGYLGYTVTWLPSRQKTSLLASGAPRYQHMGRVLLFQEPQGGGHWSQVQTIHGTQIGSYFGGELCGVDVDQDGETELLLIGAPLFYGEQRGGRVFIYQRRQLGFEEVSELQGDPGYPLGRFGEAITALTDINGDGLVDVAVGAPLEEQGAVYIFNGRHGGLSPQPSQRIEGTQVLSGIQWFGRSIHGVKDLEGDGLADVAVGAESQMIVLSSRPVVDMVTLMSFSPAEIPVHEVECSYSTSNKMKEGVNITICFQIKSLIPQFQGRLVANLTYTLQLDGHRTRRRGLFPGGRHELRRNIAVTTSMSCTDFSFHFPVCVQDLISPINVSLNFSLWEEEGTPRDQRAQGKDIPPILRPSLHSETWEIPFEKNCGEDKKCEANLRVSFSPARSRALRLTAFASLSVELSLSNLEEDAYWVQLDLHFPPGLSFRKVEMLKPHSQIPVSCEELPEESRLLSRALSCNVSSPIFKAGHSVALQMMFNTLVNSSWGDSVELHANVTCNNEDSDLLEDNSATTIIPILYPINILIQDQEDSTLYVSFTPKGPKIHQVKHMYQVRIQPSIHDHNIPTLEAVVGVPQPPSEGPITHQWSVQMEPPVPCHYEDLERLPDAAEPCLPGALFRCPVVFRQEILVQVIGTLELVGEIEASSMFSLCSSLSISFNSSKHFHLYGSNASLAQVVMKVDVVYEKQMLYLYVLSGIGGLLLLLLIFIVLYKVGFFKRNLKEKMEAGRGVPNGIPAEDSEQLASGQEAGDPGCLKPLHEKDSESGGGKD
Sequence of Intercellular adhesion molecule (ICAM-1), Integrin alpha-L/beta-2 (P05362 whole entry): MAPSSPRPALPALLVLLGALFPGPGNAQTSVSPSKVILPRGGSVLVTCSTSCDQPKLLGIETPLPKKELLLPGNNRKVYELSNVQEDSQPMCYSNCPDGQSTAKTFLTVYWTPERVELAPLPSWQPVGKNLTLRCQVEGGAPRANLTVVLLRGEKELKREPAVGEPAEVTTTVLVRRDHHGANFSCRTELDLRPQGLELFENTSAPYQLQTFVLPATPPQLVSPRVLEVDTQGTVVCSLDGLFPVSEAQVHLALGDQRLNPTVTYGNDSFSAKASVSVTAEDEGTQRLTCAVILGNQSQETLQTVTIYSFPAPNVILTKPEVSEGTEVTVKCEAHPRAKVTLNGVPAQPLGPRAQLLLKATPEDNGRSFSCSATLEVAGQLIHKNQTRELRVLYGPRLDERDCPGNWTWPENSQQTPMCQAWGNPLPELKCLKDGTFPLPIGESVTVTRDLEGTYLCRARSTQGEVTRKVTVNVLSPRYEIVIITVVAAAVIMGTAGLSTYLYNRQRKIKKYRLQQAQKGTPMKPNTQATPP
Sequence of Intercellular adhesion molecule (ICAM-1), Integrin alpha-L/beta-2 (P05107 whole entry): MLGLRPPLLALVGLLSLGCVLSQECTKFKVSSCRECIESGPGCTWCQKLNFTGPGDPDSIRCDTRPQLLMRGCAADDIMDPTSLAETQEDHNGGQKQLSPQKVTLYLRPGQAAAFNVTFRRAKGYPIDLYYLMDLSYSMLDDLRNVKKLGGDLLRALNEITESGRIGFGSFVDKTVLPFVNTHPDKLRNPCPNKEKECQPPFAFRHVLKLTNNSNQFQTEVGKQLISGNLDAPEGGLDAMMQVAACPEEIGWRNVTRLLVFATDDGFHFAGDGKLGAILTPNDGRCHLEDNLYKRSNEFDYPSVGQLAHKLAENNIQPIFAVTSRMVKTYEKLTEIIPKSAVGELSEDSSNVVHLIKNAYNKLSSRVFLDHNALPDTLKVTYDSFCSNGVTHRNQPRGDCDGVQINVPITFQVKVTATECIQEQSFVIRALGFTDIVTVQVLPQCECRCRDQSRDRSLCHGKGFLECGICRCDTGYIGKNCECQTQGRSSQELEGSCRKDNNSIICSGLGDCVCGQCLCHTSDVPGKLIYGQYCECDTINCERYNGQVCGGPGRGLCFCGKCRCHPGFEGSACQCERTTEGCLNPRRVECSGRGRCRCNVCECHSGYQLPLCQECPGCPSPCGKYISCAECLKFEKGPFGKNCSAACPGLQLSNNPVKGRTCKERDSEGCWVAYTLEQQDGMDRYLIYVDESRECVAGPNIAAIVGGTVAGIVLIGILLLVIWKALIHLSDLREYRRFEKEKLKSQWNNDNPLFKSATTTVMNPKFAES

Row | SMILES | selectivity ratio [1] | IC50 (Cryptococcus neoformans [2]; [18]) [mg/L] | IC50 (Candida albicans [3]) [mg/L] | MIC (Candida albicans [3]) [mg/L] | IC50 (Plasmodium falciparum [4]) [mg/L] | IC50 (Plasmodium falciparum [6]) [mg/L] | selectivity ratio [7] | MIC [11] [mg/L] | IC50 (HL-60) [mg/L] | IC50 (SK-OV-3) [mg/L] | IC50 (SK-MEL) [mg/L] | IC50 (BT-549; [22]) [mg/L] | IC50 (KB; [23]) [mg/L] | also measured
1 | COc1cnc2c3c(nccc13)C(=O)c1ccccc1-2 | > 17 | 0.65 (≈ 2.48 µM) | 3 (≈ 11.4 µM) | 20 (≈ 76.3 µM) | 0.095 (≈ 0.362 µM) | 0.28 (≈ 1.07 µM) | > 50 | 12.5 (≈ 47.7 µM) | 7.2 (≈ 27.5 µM) | > 10 | > 10 | – | – | MIC (Cryptococcus neoformans [2]; [17]): 3.12 mg/L (≈ 11.9 µM); IC50 (Staphylococcus aureus [5]; [19]): 20 mg/L (≈ 76.3 µM); Ratio [8]: 0.6; MIC (Staphylococcus aureus [9]; [20]): 25 mg/L (≈ 95.3 µM); IC50 (Staphylococcus aureus [9]; [21]): 15 mg/L (≈ 57.2 µM); MIC (Cryptococcus neoformans [10]): 0.78 mg/L (≈ 2.97 µM); IC50 (BT-549; bt-549): Not Active; IC50 (KB; kb): Not Active
2 | COc1c2c3c(ccnc3c3ccccc13)C(=O)C(=O)N2C | > 8.7 | 50 (≈ 171 µM) | 9 (≈ 30.8 µM) | 50 (≈ 171 µM) | 0.28 (≈ 0.958 µM) | 0.55 (≈ 1.88 µM) | > 17 | – | – | 5 (≈ 17.1 µM) | 2 (≈ 6.84 µM) | > 10 | > 10 | IC50 (Staphylococcus aureus [5]): Not Active; MIC (Staphylococcus aureus [5]): inactive; IC50 (Staphylococcus aureus [9]): Not Active; MIC (Staphylococcus aureus [9]): inactive
3 | C[C@@H]1[C@H](O)[C@@H](C)/C=C/C=C/C=C/C=C/C=C/C=C/C=C/[C@H](O[C@@H]2O[C@H](C)[C@@H](O)[C@H](N)[C@@H]2O)C[C@@H]2O[C@](O)(C[C@@H](O)C[C@@H](O)[C@H](O)CC[C@@H](O)C[C@@H](O)CC(=O)O[C@H]1C)C[C@H](O)[C@H]2C(=O)O [AMPHOTERICIN B] | – | 0.045 (≈ 0.0487 µM) | 0.011 (≈ 0.0119 µM) | 0.02 (≈ 0.0216 µM) | – | – | – | – | – | – | – | – | – | MIC (Cryptococcus neoformans [2]; [17]): 0.156 mg/L (≈ 0.169 µM); IC50 (Staphylococcus aureus [5]): Not Active; MIC (Staphylococcus aureus [5]): inactive; IC50 (Staphylococcus aureus [9]): Not Active; MIC (Staphylococcus aureus [9]): inactive
4 | C[C@@H]1CC[C@H]2[C@@H](C)C(=O)O[C@@H]3O[C@@]4(C)CC[C@@H]1[C@]32OO4 [ARTEMISININ] | > 952 | – | – | – | 0.0044 (≈ 0.0156 µM) | 0.005 (≈ 0.0177 µM) | > 1080 | – | – | – | – | – | – | IC50 (Plasmodium falciparum [12]): 0.0018 mg/L (≈ 0.00638 µM); IC50 (Plasmodium falciparum [13]): 0.0005 mg/L (≈ 0.00177 µM)
5 | C=C1[C@@H](C)[C@H]2[C@H](Cc3ccccc3)NC(=O)[C@]23OC(=O)/C=C/[C@H](O)CCC[C@@H](C)C/C=C/[C@H]3[C@@H]1O [CYTOCHALASIN B] | – | – | – | – | – | – | – | 0.39 (≈ 0.813 µM) | > 30 | – | – | – | – | Ratio [8]: 76.9; IC50 [14]: 0.521 µM; Ratio IC50 [15]: >120
6 | COc1cccc2c1C(=O)c1c(O)c3c(c(O)c1C2=O)C[C@@](O)(C(=O)CO)C[C@@H]3O[C@H]1C[C@H](N)[C@H](O)[C@H](C)O1 [DOXORUBICIN] | – | – | – | – | – | – | – | – | – | < 1.1 | < 1.1 | < 1.1 | < 1.1 | –
7 | O=c1[nH]cc(F)c(=O)[nH]1 [FLUOROURACIL] | – | – | – | – | – | – | – | – | – | > 10 | 6.3 (≈ 48.4 µM) | – | > 10 | IC50 (BT-549; bt-549): Not Active
8 | COc1ccc2c(OC)c3c4c(ccnc4c2c1)C(=O)C(=O)N3C [HADRANTHINE A] | > 40 | – | 4.5 (≈ 14 µM) | 20 (≈ 62.1 µM) | 0.12 (≈ 0.372 µM) | 0.12 (≈ 0.372 µM) | > 40 | – | – | > 10 | > 10 | > 10 | – | IC50 (Cryptococcus neoformans [2]): Not Active; MIC (Cryptococcus neoformans [2]): inactive; IC50 (Staphylococcus aureus [5]): Not Active; MIC (Staphylococcus aureus [5]): inactive; IC50 (Staphylococcus aureus [9]): Not Active; MIC (Staphylococcus aureus [9]): inactive; IC50 (KB; kb): Not Active
9 | COc1c2c3c(ccnc3c3ccccc13)C(=O)C(=O)N2 [HADRANTHINE B] | – | – | – | – | – | – | – | 4.2 (≈ 15.1 µM) | > 12.5 | 3.6 (≈ 12.9 µM) | 3 (≈ 10.8 µM) | 6.6 (≈ 23.7 µM) | 6.4 (≈ 23 µM) | Ratio IC50 [8]: 3
10 | CO[C@H]1/C=C/O[C@@]2(C)Oc3c(C)c(O)c4c(O)c(c(/C=N/N5CCN(C)CC5)c(O)c4c3C2=O)NC(=O)/C(C)=C\C=C\[C@H](C)[C@H](O)[C@@H](C)[C@@H](O)[C@@H](C)[C@H](OC(C)=O)[C@@H]1C [RIFAMPIN] | – | – | – | – | – | – | – | – | – | – | – | – | – | MIC (Staphylococcus aureus [5]; [24]): 0.312 mg/L (≈ 0.38 µM); IC50 (Staphylococcus aureus [5]; [19]): 0.0025 mg/L (≈ 0.00304 µM); MIC (Staphylococcus aureus [9]; [20]): 0.02 mg/L (≈ 0.0243 µM); IC50 (Staphylococcus aureus [9]; [21]): 0.01 mg/L (≈ 0.0122 µM)
11 | O=C1c2ccccc2-c2nccc3ccnc1c23 [SAMPANGINE] | > 11 | 0.15 (≈ 0.646 µM) | 0.15 (≈ 0.646 µM) | 0.39 (≈ 1.68 µM) | 0.068 (≈ 0.293 µM) | 0.42 (≈ 1.81 µM) | > 70 | < 0.15 | 2 (≈ 8.61 µM) | 4.1 (≈ 17.7 µM) | 0.37 (≈ 1.59 µM) | 6.4 (≈ 27.6 µM) | 5.3 (≈ 22.8 µM) | MIC (Cryptococcus neoformans [2]; [17]): 0.78 mg/L (≈ 3.36 µM); MIC (Staphylococcus aureus [5]; [24]): 12.5 mg/L (≈ 53.8 µM); IC50 (Staphylococcus aureus [5]; [19]): 9 mg/L (≈ 38.8 µM); Ratio [8]: >13.3; IC50 [14]: > 43.1 µM; IC50 (Staphylococcus aureus [9]; [21]): 5.5 mg/L (≈ 23.7 µM); Ratio IC50 [15]: <0.2; MIC (Candida albicans [16]): 1.56 mg/L (≈ 6.72 µM)
